As usually defined, the Kb is the equilibrium dissociation constant of an antagonist, usually derived from a functional assay. A lower Kb goes with a more potent antagonist.

Our source for the Kb and Ki values is article PMC3809033 (Clinical pharmacology and therapeutics, 2011).

The target in one assay is 5-HT2A receptor (Homo sapiens, UniProt P28223). Kind of assay: inositol phosphate release, antagonist mode. The format is cell-based. Particulars: receptor activated by 1 μmol/l 5-HT.
The target of assay [1] is norepinephrine transporter (Homo sapiens, UniProt P23975). Kind of assay: radioligand competition binding. The settings on record: read-out: [drawing 1] / In vitro; Cheng-Prusoff; details in supplement. In a few lines:
(§1)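 Test compound (purity >98%) was run in competition against radioligand binding at six concentrations from 10 nmol/l to 100 μmol/l to build concentration–response curves. IC50 (50% displacement of bound radioligand) was obtained by nonlinear fitting. Ki was derived with Cheng–Prusoff, using free radioligand concentration and each radioligand's KD, and expressed as pKi.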

In another assay the target is 5-HT2B receptor (Homo sapiens, UniProt P41595). Kind of assay: radioligand competition binding. Particulars: read-out: [drawing 1] / In vitro; Cheng-Prusoff; details in supplement. In short, it runs like this:
as §1
In general terms: Displacement assays read how much labelled ligand stays bound in the presence of the test substance.

The target of a further assay is serotonin transporter (Homo sapiens, UniProt P31645). Kind of assay: radioligand competition binding. Particulars: read-out: [drawing 1] / In vitro; Cheng-Prusoff; details in supplement. In a few lines:
as §1

Another assay has as its target 5-HT7 receptor (Homo sapiens, UniProt P34969). Kind of assay: radioligand competition binding. The settings on record: read-out: [drawing 1] / In vitro; Cheng-Prusoff; details in supplement. In short, it runs like this:
as §1

The next assay deals with 5-HT6 receptor (Homo sapiens, UniProt P50406). Nature of the assay: radioligand competition binding. The settings on record: read-out: [drawing 1] / In vitro; Cheng-Prusoff; details in supplement. In a few lines: as §1
Chain of 5-HT6 receptor (P50406 whole entry): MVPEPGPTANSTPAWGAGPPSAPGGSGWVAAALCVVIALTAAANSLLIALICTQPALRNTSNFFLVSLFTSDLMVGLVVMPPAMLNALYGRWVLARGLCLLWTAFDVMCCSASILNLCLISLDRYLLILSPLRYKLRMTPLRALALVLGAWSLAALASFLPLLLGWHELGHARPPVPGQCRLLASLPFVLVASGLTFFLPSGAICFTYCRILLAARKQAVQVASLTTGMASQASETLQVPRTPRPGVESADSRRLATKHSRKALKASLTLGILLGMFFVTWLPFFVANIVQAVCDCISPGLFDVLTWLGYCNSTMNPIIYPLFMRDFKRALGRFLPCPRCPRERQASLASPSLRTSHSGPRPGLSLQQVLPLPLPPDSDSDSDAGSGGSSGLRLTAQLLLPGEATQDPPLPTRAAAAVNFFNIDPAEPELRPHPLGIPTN
The target of a further assay is T1, 5-HT2C receptor (Homo sapiens, UniProt P28335).
T1 sequence (P28335 33-458): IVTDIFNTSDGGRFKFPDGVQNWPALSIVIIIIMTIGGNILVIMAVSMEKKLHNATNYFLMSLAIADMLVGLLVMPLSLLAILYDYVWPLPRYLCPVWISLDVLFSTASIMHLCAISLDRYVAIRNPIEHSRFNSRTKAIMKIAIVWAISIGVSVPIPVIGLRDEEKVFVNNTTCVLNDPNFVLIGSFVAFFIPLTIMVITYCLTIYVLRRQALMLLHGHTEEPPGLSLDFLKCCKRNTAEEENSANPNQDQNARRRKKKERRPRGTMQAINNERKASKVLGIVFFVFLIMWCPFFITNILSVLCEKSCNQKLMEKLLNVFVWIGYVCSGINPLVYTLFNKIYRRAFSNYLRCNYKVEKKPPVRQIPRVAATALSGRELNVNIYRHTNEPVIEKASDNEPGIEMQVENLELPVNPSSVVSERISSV
Kind of assay: radioligand competition binding. The settings on record: read-out: [drawing 1] / In vitro; Cheng-Prusoff; details in supplement. In a few lines:
as §1

The target in assay [2] is dopamine transporter (DAT) (Homo sapiens, UniProt Q01959). Nature of the assay: radioligand competition binding. The settings on record: read-out: [drawing 1] / In vitro; Cheng-Prusoff; details in supplement. In a few lines:
as §1

Chain of 5-HT2A receptor (P28223 whole entry): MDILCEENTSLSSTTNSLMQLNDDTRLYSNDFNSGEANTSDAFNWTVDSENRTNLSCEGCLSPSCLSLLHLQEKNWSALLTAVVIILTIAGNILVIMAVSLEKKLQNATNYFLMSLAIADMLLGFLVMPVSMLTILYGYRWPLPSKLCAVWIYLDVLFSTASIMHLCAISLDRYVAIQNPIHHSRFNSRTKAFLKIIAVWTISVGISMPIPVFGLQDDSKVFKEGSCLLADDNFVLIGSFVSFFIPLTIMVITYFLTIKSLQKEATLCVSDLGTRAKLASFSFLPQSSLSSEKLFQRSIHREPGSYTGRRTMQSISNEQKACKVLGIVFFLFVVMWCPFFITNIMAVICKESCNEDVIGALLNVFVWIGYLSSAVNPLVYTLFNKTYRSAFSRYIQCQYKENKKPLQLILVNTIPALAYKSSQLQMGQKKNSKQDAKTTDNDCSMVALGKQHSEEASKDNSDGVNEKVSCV
Chain of norepinephrine transporter (P23975 whole entry): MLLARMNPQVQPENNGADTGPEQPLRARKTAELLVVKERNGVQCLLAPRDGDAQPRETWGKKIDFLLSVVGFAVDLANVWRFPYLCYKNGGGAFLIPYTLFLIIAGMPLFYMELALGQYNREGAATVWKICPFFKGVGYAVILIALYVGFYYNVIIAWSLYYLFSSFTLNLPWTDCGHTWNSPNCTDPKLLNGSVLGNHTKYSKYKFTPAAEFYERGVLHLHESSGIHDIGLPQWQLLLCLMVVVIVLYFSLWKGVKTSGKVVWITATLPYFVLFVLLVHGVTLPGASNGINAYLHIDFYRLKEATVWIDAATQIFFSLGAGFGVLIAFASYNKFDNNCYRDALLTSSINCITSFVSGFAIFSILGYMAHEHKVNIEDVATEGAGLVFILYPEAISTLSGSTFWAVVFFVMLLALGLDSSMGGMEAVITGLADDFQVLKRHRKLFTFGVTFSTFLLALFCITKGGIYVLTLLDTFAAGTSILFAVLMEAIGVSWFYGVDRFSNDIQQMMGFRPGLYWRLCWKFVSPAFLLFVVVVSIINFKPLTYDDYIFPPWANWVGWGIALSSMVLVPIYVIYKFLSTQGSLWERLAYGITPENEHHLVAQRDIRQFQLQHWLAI
Chain of 5-HT7 receptor (P34969 whole entry): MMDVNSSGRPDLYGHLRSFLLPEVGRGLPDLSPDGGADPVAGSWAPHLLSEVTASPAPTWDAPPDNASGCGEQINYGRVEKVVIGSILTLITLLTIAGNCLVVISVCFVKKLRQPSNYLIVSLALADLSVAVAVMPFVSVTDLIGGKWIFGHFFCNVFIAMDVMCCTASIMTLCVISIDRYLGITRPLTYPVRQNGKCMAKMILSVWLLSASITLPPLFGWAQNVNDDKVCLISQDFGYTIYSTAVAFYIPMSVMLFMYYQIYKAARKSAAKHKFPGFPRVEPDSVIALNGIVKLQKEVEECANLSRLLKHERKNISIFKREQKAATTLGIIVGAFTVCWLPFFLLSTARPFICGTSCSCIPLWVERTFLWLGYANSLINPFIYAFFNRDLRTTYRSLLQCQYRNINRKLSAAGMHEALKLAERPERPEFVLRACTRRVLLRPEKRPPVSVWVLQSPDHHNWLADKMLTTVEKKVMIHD
Chain of serotonin transporter (P31645 whole entry): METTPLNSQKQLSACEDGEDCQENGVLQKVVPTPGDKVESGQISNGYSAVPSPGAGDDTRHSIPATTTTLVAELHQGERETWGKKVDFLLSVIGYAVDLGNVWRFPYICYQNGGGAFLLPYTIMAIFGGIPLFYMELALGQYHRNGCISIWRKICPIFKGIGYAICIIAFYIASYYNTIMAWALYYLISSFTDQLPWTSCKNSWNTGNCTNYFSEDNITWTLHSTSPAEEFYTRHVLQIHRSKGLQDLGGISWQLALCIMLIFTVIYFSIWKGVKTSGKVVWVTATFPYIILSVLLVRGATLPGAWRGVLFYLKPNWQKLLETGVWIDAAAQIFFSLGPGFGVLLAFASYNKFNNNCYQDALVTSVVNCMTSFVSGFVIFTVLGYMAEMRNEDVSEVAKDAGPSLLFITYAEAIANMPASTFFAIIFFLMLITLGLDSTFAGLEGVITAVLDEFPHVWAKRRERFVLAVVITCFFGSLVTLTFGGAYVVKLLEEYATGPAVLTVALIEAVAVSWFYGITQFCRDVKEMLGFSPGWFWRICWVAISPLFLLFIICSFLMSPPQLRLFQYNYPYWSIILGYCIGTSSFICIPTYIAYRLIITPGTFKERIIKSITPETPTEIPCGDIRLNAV
Chain of dopamine transporter (DAT) (Q01959 whole entry): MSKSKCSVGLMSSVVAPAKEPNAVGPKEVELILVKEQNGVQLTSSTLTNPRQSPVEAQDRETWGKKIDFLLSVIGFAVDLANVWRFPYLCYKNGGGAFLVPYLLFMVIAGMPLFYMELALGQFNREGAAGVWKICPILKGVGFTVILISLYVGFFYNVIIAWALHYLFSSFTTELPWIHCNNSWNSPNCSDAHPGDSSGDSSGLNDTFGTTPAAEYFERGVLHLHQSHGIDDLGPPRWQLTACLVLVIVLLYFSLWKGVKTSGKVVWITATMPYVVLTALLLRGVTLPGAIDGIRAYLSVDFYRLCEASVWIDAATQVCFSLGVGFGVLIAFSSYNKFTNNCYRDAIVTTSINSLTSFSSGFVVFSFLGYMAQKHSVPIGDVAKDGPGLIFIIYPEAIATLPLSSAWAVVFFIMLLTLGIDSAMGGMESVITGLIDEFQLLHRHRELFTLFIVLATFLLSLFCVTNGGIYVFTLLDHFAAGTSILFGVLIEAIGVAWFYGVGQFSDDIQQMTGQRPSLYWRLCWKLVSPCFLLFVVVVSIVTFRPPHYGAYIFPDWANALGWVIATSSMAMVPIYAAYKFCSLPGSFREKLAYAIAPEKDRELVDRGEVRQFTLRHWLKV
Chain of 5-HT2B receptor (P41595 whole entry): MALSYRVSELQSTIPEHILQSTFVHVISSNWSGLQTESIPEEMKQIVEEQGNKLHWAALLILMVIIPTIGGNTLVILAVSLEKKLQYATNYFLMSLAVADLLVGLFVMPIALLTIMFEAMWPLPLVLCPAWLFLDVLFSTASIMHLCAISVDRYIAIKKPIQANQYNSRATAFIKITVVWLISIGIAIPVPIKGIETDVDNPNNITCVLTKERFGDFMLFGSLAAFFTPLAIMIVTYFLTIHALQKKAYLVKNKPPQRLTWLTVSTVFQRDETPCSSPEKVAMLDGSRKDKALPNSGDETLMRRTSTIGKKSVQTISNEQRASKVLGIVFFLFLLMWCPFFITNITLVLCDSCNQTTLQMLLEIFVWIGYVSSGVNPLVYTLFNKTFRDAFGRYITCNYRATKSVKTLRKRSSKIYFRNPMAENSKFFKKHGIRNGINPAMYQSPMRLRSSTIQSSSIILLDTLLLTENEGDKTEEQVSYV

Compound `CN(C)CCC=C1c2ccccc2C=Cc2ccccc21` [cyclobenzaprine] registered a Kb on 5-HT2A receptor of 28.8 ± 2.49 nM. Further, the Ki was 36 nM in assay [1]; 154 nM at 5-HT2B receptor; 108 nM at serotonin transporter; 151 nM at 5-HT7 receptor; 145 nM on 5-HT6 receptor; 57 nM on 5-HT2C receptor. In addition, the Ki in assay [2] was determined as 5490 nM.
